Published values from different studies.
Lines come from different studies, so protocols differ. pIC50: −log10 of the molar value.
Read-out: cell growth or viability

| Structure (SMILES) | cell line | assay | conditions | quantity | result |
| --- | --- | --- | --- | --- | --- |
| Nc1c(C(=O)NCc2ccc(F)cc2)sc2nc(-c3ccccc3)ccc12 | HepG2 | – | 72 h | pIC50 | < 4.00 |
| O=C1[O][Pt]2([NH][C@@H]3CCCC[C@H]3[NH]2)[O]C1=O | THLE3 | imaging | 72 h | pIC50 | 4.49 |
| COc1ccc(-c2cc(C(F)(F)F)c3c(N)c(C(=O)NC4CC4)sc3n2)cc1 | HepG2 | – | 72 h | pIC50 | < 4.00 |
| Cc1cccc(F)c1NC(=N)CC(O)c1cc2c(F)cc(F)cc2c2cc(C(F)(F)F)ccc12 (stereo not drawn) | HepG2 | neutral red | 24 h | pIC50 | 4.64 |
| O=C(Nc1ccc(Cl)cc1)Nc1cccc(-c2cn(Cc3ccc(Br)cc3)nn2)c1 | Huh-7 | CCK-8 | 50 µM, 48 h | viability | 60.5% |
| N=C(CC(O)c1cc2c(F)cc(F)cc2c2cc(C(F)(F)F)ccc12)Nc1cc(F)c(F)c(F)c1 (stereo not drawn) | HepG2 | neutral red | 24 h | pIC50 | 4.74 |
| CN(C)C(=O)c1sc2nc(-c3ccccc3)ccc2c1N | HepG2 | – | 72 h | pIC50 | < 4.00 |
| N=C(CC(O)c1cc2c(F)cc(F)cc2c2cc(C(F)(F)F)ccc12)Nc1ccc(N2CCC(F)(F)CC2)cc1 (stereo not drawn) | HepG2 | neutral red | 24 h | pIC50 | 4.27 |
| N.N.[Cl][Pt][Cl] | Ramos | ATP luminescence | 10 µM, 72 h | inhibition | 100% |
